From ChEMBL document CHEMBL2331230, “Synthesis, anticancer and antioxidant activities of 2,4,5-trimethoxy chalcones and analogues from asaronaldehyde: structure-activity relationship” (Eur J Med Chem, 2013)
≈ marks a conversion by molar mass, not a printed value.

How the values were obtained:
[1] = tested on: HeLa; test: Cytotoxicity against human HeLa cells assessed as growth inhibition after 72 hrs by MTT assay; type: functional, cell-based
Procedure, shortened: (§1)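 Cells grown in DMEM with 10% FBS, seeded at 10,000 per well, and treated after 24 h with a concentration series ending at […]; pristimerin as positive control. After 72 h, MTT (5 mg/ml) added for 3 h. Formazan dissolved in DMSO, read at 570 nm. IC50 is the concentration giving 50% growth inhibition; mean ± S.D. of three tests in triplicate.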

[2] = tested on: SW982; test: Cytotoxicity against human SW982 cells assessed as growth inhibition after 72 hrs by MTT assay; type: functional, cell-based; details: SW982, 72 h; procedure, shortened: as §1
[3] = Antioxidant activity in rat erythrocytes assessed as inhibition of phenyl hydrazine-induced haemolysis after 1 hr; type: functional, cell-based; details: erythrocyte
Procedure, shortened: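 20% PCV erythrocyte suspension made from rat blood. Samples at various concentrations combined with 0.5 mM phenyl hydrazine and erythrocyte suspension in phosphate buffered saline (3 ml total). Incubated 37 °C for 1 h, centrifuged 1000 g for 10 min, supernatant absorbance at 540 nm. α-Tocopherol as positive control.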

[4] = tested on: MCF7; test: Cytotoxicity against human MCF7 cells assessed as growth inhibition after 72 hrs by MTT assay; type: functional, cell-based; details: MCF7, 72 h; procedure, shortened: as §1
[5] = tested on: Radical scavenging activity; test: Antioxidant activity assessed as DPPH free radical scavenging activity after 15 mins by spectrophotometric analysis; type: functional
Procedure, shortened: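 Test samples at several concentrations mixed with stock DPPH (final concentration not stated), made up to 3 ml in methanol, incubated 15 min. Absorbance at 517 nm read against a sample-free blank. Ascorbic acid at various concentrations as standard. Values are means of triplicates from three independent experiments.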

[6] = Antioxidant activity assessed as nitric oxide scavenging activity after 2.5 hrs by Griess assay; type: functional
Procedure, shortened: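 Sodium nitroprusside, 10 mM in phosphate saline buffer pH 7.4, added to samples at various concentrations and held 2.5 h at room temperature. Nitrite detected with Griess reagent at 546 nm against a blank. Inhibition (%) = (1 − A1/A0)×100, with A0 the control. Ascorbic acid as standard. Means of triplicates from three independent experiments.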

Row | Compound | IC50 [1] [µM] | IC50 [2] [µM] | IC50 [3] [µg/mL] | IC50 [4] [µM] | IC50 [5] [µg/mL] | IC50 [6] [µg/mL]
1 | COc1cc(OC)c(OC)cc1/C=C/C(=O)c1cc(OCc2ccccc2)cc(OCc2ccccc2)c1 | 26.9 | 69.9 | 2.167 (≈ 4.24 µM) | 23.3 | 5.002 (≈ 9.8 µM) | 2.092 (≈ 4.1 µM)
2 | COc1cc(OC)c(C(=O)/C=C/c2cc(OC)c(OC)cc2OC)c(OC)c1 | 108 | 96.5 | 2.134 (≈ 5.49 µM) | 51.4 | 5.023 (≈ 12.9 µM) | 1.977 (≈ 5.09 µM)
3 | COc1cc(OC)c(OC)cc1/C=C/C(=O)c1ccccc1 | > 150 | > 150 | 2.225 (≈ 7.46 µM) | > 150 | 4.506 (≈ 15.1 µM) | 2.012 (≈ 6.74 µM)
4 | COc1cc(OC)c(OC)cc1/C=C/C(=O)c1ccc(C)cc1 | 42.2 | 81.1 | 2.236 (≈ 7.16 µM) | 33 | 4.325 (≈ 13.8 µM) | 2.181 (≈ 6.98 µM)
5 | COc1cc(OC)c(OC)cc1/C=C/C(=O)c1cccc([N+](=O)[O-])c1 | 130 | 101 | 2.209 (≈ 6.43 µM) | > 150 | 4.309 (≈ 12.6 µM) | 2.348 (≈ 6.84 µM)
6 | COc1cc(OC)c(OC)cc1/C=C/C(=O)c1ccc(N2CCOCC2)cc1 | > 150 | > 150 | 2.121 (≈ 5.53 µM) | > 150 | 4.269 (≈ 11.1 µM) | 2.078 (≈ 5.42 µM)
7 | COc1cc(OC)c(OC)cc1/C=C/C(=O)c1ccc(Cl)c([N+](=O)[O-])c1 | 16.5 | 20.6 | 2.151 (≈ 5.69 µM) | 16.4 | 4.472 (≈ 11.8 µM) | 1.99 (≈ 5.27 µM)
8 | COc1cc(OC)c(OC)cc1/C=C/C(=O)c1cc(OC(C)=O)ccc1OC(C)=O | 57.9 | 78.5 | 2.327 (≈ 5.62 µM) | 63.7 | 4.65 (≈ 11.2 µM) | 2.37 (≈ 5.72 µM)
9 | COc1ccc(C(=O)/C=C/c2cc(OC)c(OC)cc2OC)cc1 | 37.6 | 60.5 | 2.178 (≈ 6.63 µM) | 33.9 | 4.394 (≈ 13.4 µM) | 2.07 (≈ 6.3 µM)
10 | COc1cc(OC)c(OC)cc1/C=C/C(=O)c1ccc([N+](=O)[O-])cc1 | > 150 | > 150 | 2.337 (≈ 6.81 µM) | > 150 | 4.754 (≈ 13.8 µM) | 1.982 (≈ 5.77 µM)
11 | COc1cc(OC)c(-c2cc(=O)c3cc(O)ccc3o2)cc1OC | > 150 | > 150 | 2.141 (≈ 6.52 µM) | > 150 | 4.487 (≈ 13.7 µM) | 2.142 (≈ 6.52 µM)
12 | COc1cc(OC)c(OC)cc1/C=C/C(=O)c1ccc(-n2ccnc2)cc1 | > 150 | > 150 | 2.481 (≈ 6.81 µM) | > 150 | 4.757 (≈ 13.1 µM) | 1.972 (≈ 5.41 µM)
13 | CC=Cc1cc(OC)c(OC)cc1OC [CIS-ASARONE] | 126 | > 150 |  | 129 |  | 
14 | COc1cc(C(=O)/C=C/c2cc(OC)c(OC)cc2OC)ccc1O | > 150 | > 150 | 2.163 (≈ 6.28 µM) | 95.5 | 4.31 (≈ 12.5 µM) | 2.462 (≈ 7.15 µM)
15 | COc1cc(OC)c(OC)cc1/C=C/C(=O)c1ccc(F)cc1 | 28.6 | 32.5 | 2.216 (≈ 7.01 µM) | 30 | 4.71 (≈ 14.9 µM) | 1.963 (≈ 6.21 µM)
16 | COc1cc(OC)c(OC)cc1/C=C/C(=O)c1ccc(O)cc1 |  | 155 | 2.285 (≈ 7.27 µM) | 182 | 4.293 (≈ 13.7 µM) | 2.502 (≈ 7.96 µM)
17 | COc1cc(OC)c(-c2cc(=O)c3cc(Cl)ccc3o2)cc1OC | > 150 | > 150 | 2.125 (≈ 6.13 µM) | > 150 | 4.973 (≈ 14.3 µM) | 2.145 (≈ 6.19 µM)
18 | COc1cc(OC)c(-c2oc3ccc(O)cc3c(=O)c2O)cc1OC | > 150 | > 150 | 2.154 (≈ 6.26 µM) | > 150 | 4.496 (≈ 13.1 µM) | 2.33 (≈ 6.77 µM)
19 | COc1cc(OC)c(OC)cc1/C=C/C(=O)c1cc(Cl)ccc1O | > 150 | > 150 | 2.233 (≈ 6.4 µM) | > 150 | 5.073 (≈ 14.5 µM) | 2.32 (≈ 6.65 µM)
20 | COc1cc(OC)c(OC)cc1/C=C/C(=O)c1ccc(Br)cc1 | 31.7 | 38.2 | 2.3 (≈ 6.1 µM) | 18.3 | 4.318 (≈ 11.4 µM) | 2.224 (≈ 5.9 µM)
21 | COc1cc(OC)c(-c2cc(=O)c3ccc(O)cc3o2)cc1OC | > 150 | > 150 | 2.147 (≈ 6.54 µM) | > 150 | 4.808 (≈ 14.6 µM) | 2.273 (≈ 6.92 µM)
22 | COC(=O)[C@]1(C)CC[C@]2(C)CC[C@]3(C)C4=CC=C5C(=CC(=O)C(O)=C5C)[C@]4(C)CC[C@@]3(C)[C@@H]2C1 [PRISTIMERIN] | 3.42 | 1.28 |  | 0.87 |  | 
23 | COc1cc(OC)c(OC)cc1/C=C/C(=O)c1cccc(C(F)(F)F)c1 | > 150 | > 150 | 2.302 (≈ 6.28 µM) | > 150 | 5.153 (≈ 14.1 µM) | 2.085 (≈ 5.69 µM)
24 | Cc1c(C)c2c(c(C)c1O)CC[C@@](C)(CCC[C@H](C)CCC[C@H](C)CCCC(C)C)O2 [ALPHA-TOCOPHEROL] |  |  | 3.658 (≈ 8.49 µM) |  |  | 
25 | COc1cc(OC)c(C2CC(=O)c3cc(O)ccc3O2)cc1OC (centres undefined) | > 150 | > 150 | 2.14 (≈ 6.48 µM) | > 150 | 4.566 (≈ 13.8 µM) | 2.434 (≈ 7.37 µM)
26 | COc1cc(OC)c(OC)cc1/C=C/C(=O)c1ccc(O)cc1O | 37.6 | 32.4 | 2.373 (≈ 7.18 µM) | 33.8 | 4.368 (≈ 13.2 µM) | 2.763 (≈ 8.36 µM)
27 | COc1cc(OC)c(OC)cc1/C=C/C(=O)c1ccc(Cl)cc1 | 36.5 | 58.5 | 2.298 (≈ 6.91 µM) | 29.5 | 4.593 (≈ 13.8 µM) | 2.014 (≈ 6.05 µM)
28 | O=C1O[C@H]([C@@H](O)CO)C(O)=C1O [ASCORBIC ACID] |  |  |  |  | 3.039 (≈ 17.3 µM) | 2.632 (≈ 14.9 µM)
29 | COc1cc(OC)c(-c2oc3ccc(Cl)cc3c(=O)c2O)cc1OC | > 150 | > 150 | 2.144 (≈ 5.91 µM) | > 150 | 4.68 (≈ 12.9 µM) | 2.106 (≈ 5.81 µM)
30 | COc1cc(OC)c(OC)cc1/C=C/C(=O)c1cc(O)ccc1O | > 150 | > 150 | 2.103 (≈ 6.37 µM) | > 150 | 2.653 (≈ 8.03 µM) | 2.444 (≈ 7.4 µM)
